ChEMBL document CHEMBL4270536, “Preparation, characterisation and biological evaluation of new N-phenyl amidobenzenesulfonates and N-phenyl ureidobenzenesulfonates inducing DNA double-strand breaks. Part 3. Modulation of ring A” (Eur J Med Chem, 2018)
Active and inactive are the calls of the source. No cut-off for these calls is given here.

Assays:
[1] = tested on: HT-1080; assay: Antiproliferative activity against human HT1080 cells after 48 hrs by SRB assay; type: functional, cell-based; conditions: HT-1080, 48 h
Summary of the method: (§1)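 Cells grown in DMEM with 5% FBS at 37 C; seeded per well at 2.5 x 10^3 (HT-1080), 4.0 x 10^3 (HT-29), 3.0 x 10^3 (M21) or 2.5 x 10^3 (MCF7). Drugs from 40 mM DMSO stock, serial dilutions, final 100 µM to 78 nM, DMSO <0.5%.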

[2] = tested on: HT-29; assay: Antiproliferative activity against human HT-29 cells after 48 hrs by SRB assay; type: functional, cell-based; conditions: HT-29, 48 h; summary of the method: as §1
[3] = tested on: M21; assay: Antiproliferative activity against human M21 cells after 48 hrs by SRB assay; type: functional, cell-based; conditions: M21, 48 h; summary of the method: as §1
[4] = tested on: MCF7; assay: Antiproliferative activity against human MCF7 cells after 48 hrs by SRB assay; type: functional, cell-based; conditions: MCF7, 48 h; summary of the method: as §1
[5] = tested on: M21; assay: Induction of DNA damage in human M21 cells assessed as increase in gammaH2Ax level at 5 times IC50 after 24 hrs by immunofluorescence based epifluorescence microscopy; type: functional, cell-based
Summary of the method: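 M21 cells (1 x 10^5) on fibronectin-coated (5 µg/mL, 1 h, 37 C) cover slides, 24 h attachment, then drug for 24 h; DMSO 0.25% in medium as control. Fixed with 3.7% formaldehyde, permeabilized with 0.1% saponin/3% BSA, mouse anti-H2AX pS139 (1:8000), DAPI nuclear stain; γH2AX foci imaged by epifluorescence microscopy.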

[6] = Alkylating activity at DNA (unknown origin) after 90 mins by colorimetric NBP assay; type: functional
Summary of the method: (§2)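 NBP alkylation kinetics (Bardos colorimetric method): 400 nmol drug in 1 mL ethanol mixed with 1 mL NBP (10% v/v in 95% ethanol), 1 mL 50 mM acetate buffer pH 4.3 and 1 mL ethanol, kept on ice, then heated at 80 C in shaking water bath; stopped on ice 5 min after 0, 30, 60, 90 min. Rate constant from linear regression of absorbance curve; chlorambucil as positive control.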

[7] = Alkylating activity at DNA (unknown origin) after 90 mins by colorimetric NBP assay relative to chlorambucil; type: functional; summary of the method: as §2
[8] = tested on: M21; assay: Cell cycle arrest in human M21 cells assessed as accumulation at S phase at 2 times IC50 after 24 hrs by DAPI staining based flow cytometry relative to control
[9] = tested on: M21; assay: Cell cycle arrest in human M21 cells assessed as accumulation at G2/M phase at 2 times IC50 after 24 hrs by DAPI staining based flow cytometry relative to control
[10] = tested on: M21; assay: Cell cycle arrest in human M21 cells assessed as accumulation at G0/G1 phase at 2 times IC50 after 24 hrs by DAPI staining based flow cytometry relative to control
[11] = tested on: M21; assay: Cell cycle arrest in human M21 cells assessed as accumulation at sub-G1 phase at 2 times IC50 after 24 hrs by DAPI staining based flow cytometry relative to control
[12] = tested on: M21; assay: Cell cycle arrest in human M21 cells assessed as accumulation at sub-G1 phase at 2 times IC50 after 24 hrs by DAPI staining based flow cytometry relative to control; type: functional
Summary of the method: (§3)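 Flow cytometry in M21 cells seeded in six-well plates, allowed 24 h, then exposed 24 h to drug (2- or 5-fold IC50); DMSO 0.5% control. Trypsinized, PBS-washed, fixed in ice-cold EtOH, stained with 2 mg/mL DAPI in PBS; sub-G1, G0/G1, S and G2/M fractions measured on LSR II cytometer.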

[13] = tested on: M21; assay: Cell cycle arrest in human M21 cells assessed as accumulation at G0/G1 phase at 2 times IC50 after 24 hrs by DAPI staining based flow cytometry relative to control; type: functional; summary of the method: as §3
[14] = tested on: M21; assay: Cell cycle arrest in human M21 cells assessed as accumulation at S phase at 2 times IC50 after 24 hrs by DAPI staining based flow cytometry relative to control; type: functional; summary of the method: as §3
[15] = tested on: M21; assay: Cell cycle arrest in human M21 cells assessed as accumulation at G2/M phase at 2 times IC50 after 24 hrs by DAPI staining based flow cytometry relative to control; type: functional; summary of the method: as §3
[16] = tested on: M21; assay: Induction of DNA damage in human M21 cells assessed as increase in gammaH2Ax level at 5 times IC50 after 24 hrs by immunofluorescence based epifluorescence microscopy
[17] = tested on: M21; assay: Cell cycle arrest in human M21 cells assessed as accumulation at sub-G1 phase at 1.8 uM after 24 hrs by DAPI staining based flow cytometry relative to control; type: functional; summary of the method: as §3
[18] = tested on: M21; assay: Cell cycle arrest in human M21 cells assessed as accumulation at G0/G1 phase at 1.8 uM after 24 hrs by DAPI staining based flow cytometry relative to control; type: functional; summary of the method: as §3
[19] = tested on: M21; assay: Cell cycle arrest in human M21 cells assessed as accumulation at S phase at 1.8 uM after 24 hrs by DAPI staining based flow cytometry relative to control; type: functional; summary of the method: as §3
[20] = tested on: M21; assay: Cell cycle arrest in human M21 cells assessed as accumulation at G2/M phase at 1.8 uM after 24 hrs by DAPI staining based flow cytometry relative to control; type: functional; summary of the method: as §3

| Compound | IC50 [1] [µM] | IC50 [2] [µM] | IC50 [4] [µM] | IC50 [3] [µM] | Activity [5] | K [6] [×10⁻³ /s] | fold change (FC) [7] | Activity [8] [%] | Activity [9] [%] | Activity [10] [%] | Activity [11] [%] | Activity [12] [%] | Activity [13] [%] | Activity [14] [%] | Activity [15] [%] | Activity [16] | Activity [17] [%] | Activity [18] [%] | Activity [19] [%] | Activity [20] [%] |
| --- | --- | --- | --- | --- | --- | --- | --- | --- | --- | --- | --- | --- | --- | --- | --- | --- | --- | --- | --- | --- |
| CC(C)c1ccccc1OS(=O)(=O)c1ccc(NC(=O)CCCl)cc1 | 6.5 | 16 | 9 | 14 |  | 0.024 | 220 |  |  |  |  | 0.1 | 33.7 | 35.6 | 30.6 | Active |  |  |  |  |
| CC(C)c1ccccc1OS(=O)(=O)c1ccc(NC(=O)NCCCCl)cc1 | 2.7 | 6.9 | 7.4 | 9.3 | Active | 0.033 | 160 | 38.6 | 17.2 | 43.4 | 0.8 |  |  |  |  |  |  |  |  |  |
| CCCNC(=O)Nc1ccc(S(=O)(=O)Oc2ccccc2I)cc1 | 0.7 | 6.8 | 2.9 | 5.4 | Active | 0.4 | 13 | 26.6 | 10.7 | 62.6 | 0.1 |  |  |  |  |  |  |  |  |  |
| CC(C)c1ccccc1OS(=O)(=O)c1ccc(NC(=O)C(C)(C)C)cc1 | 11 | 15 | 6.5 | 6.2 |  | 0.007 | 780 |  |  |  |  | 0.4 | 36.7 | 46.9 | 16 | Active |  |  |  |  |
| CCC(=O)Nc1ccc(S(=O)(=O)Oc2ccccc2C(C)C)cc1 | 2.1 | 7.4 | 11 | 11 |  | 0.31 | 17 |  |  |  |  | 0.6 | 39.6 | 44.4 | 15.4 | Active |  |  |  |  |

More lines, in order of falling IC50 [1], values ahead:

| IC50 [1] [µM] | IC50 [2] [µM] | IC50 [4] [µM] | Compound | IC50 [3] [µM] | Activity [5] | K [6] [×10⁻³ /s] | fold change (FC) [7] | Activity [8] [%] | Activity [9] [%] | Activity [10] [%] | Activity [11] [%] | Activity [12] [%] | Activity [13] [%] | Activity [14] [%] | Activity [15] [%] | Activity [16] | Activity [17] [%] | Activity [18] [%] | Activity [19] [%] | Activity [20] [%] |
| --- | --- | --- | --- | --- | --- | --- | --- | --- | --- | --- | --- | --- | --- | --- | --- | --- | --- | --- | --- | --- |
| 4.2 | 14 | 8.9 | O=C(CCCl)Nc1ccc(S(=O)(=O)Oc2ccccc2I)cc1 | 12 |  | 0.063 | 84 |  |  |  |  | 0.2 | 27.5 | 34.9 | 37.4 | Active |  |  |  |  |
| 2.8 | 9.6 | 7.6 | O=C(NCCCCl)Nc1ccc(S(=O)(=O)Oc2ccccc2I)cc1 | 4.6 | Active | 0.12 | 44 | 32 | 13.5 | 54.4 | 0.1 |  |  |  |  |  |  |  |  |  |
| 2 | 11 | 9.7 | CCCC(=O)Nc1ccc(S(=O)(=O)Oc2ccccc2I)cc1 | 9 |  | 0.088 | 60 |  |  |  |  | 0.1 | 37 | 22.8 | 40.1 | Active |  |  |  |  |
| 0.95 | 4.9 | 6.6 | CCCC(=O)Nc1ccc(S(=O)(=O)Oc2ccccc2C(C)C)cc1 | 6.1 |  | 0.37 | 14 |  |  |  |  | 0.7 | 40 | 43.8 | 15.5 | Active |  |  |  |  |
| 0.5 |  | 0.2 | CC[C@@]1(O)C(=O)OCc2c1cc1n(c2=O)Cc2cc3c(CN(C)C)c(O)ccc3nc2-1 [TOPOTECAN] |  |  |  |  |  |  |  |  |  |  |  |  |  | 0.1 | 45.2 | 31.9 | 22.8 |
| 0.25 | 1.1 | 10 | CCNC(=O)Nc1ccc(S(=O)(=O)Oc2ccccc2C(C)C)cc1 | 4.7 | Active | 0.37 | 14 | 31.5 | 8.9 | 58.8 | 0.8 |  |  |  |  |  |  |  |  |  |
| 0.14 | 5.3 | 1.1 | CCNC(=O)Nc1ccc(S(=O)(=O)Oc2ccccc2I)cc1 | 5.6 | Active | 0.12 | 42 | 23.4 | 8.7 | 67.6 | 0.3 |  |  |  |  |  |  |  |  |  |
